# Experimental data as given in ChEMBL document CHEMBL4689842, “EUbOPEN Chemogenomics Library wave 1” (2021).
# System: U2OS
# Experiment: Multiplex assay against U2OS
# Assay type: toxicity, cell-based
# Conditions: human
# Method in brief: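 Imaging took place on a CQ1 microscope at 37°C and 5% CO2 once compound had been added to live cells stained at seeding with Hoechst33342, BioTracker Green Microtubule Cytoskeleton Dye, MitoTracker Red and Annexin V Alexa Fluor 680. CellPathfinder machine-learning gating classed cells as Hoechst high-intensity objects or normal cells, classed normal cells as having healthy, pyknosed or fragmented nuclei, and classed pyknosed cells as mitotic or apoptotic. Tubulin, mitochondrial-mass and membrane-permeability phenotypes are per cents of the healthy-nucleus cells.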
# [1] = 12 h, 1 µM, compound concentration 1 uM, replicate 1
# [2] = 12 h, 1 µM, compound concentration 1 uM, replicate 2
# [3] = 12 h, 10 µM, compound concentration 10 uM, replicate 1
# [4] = 12 h, 10 µM, compound concentration 10 uM, replicate 2
# [5] = 24 h, 1 µM, compound concentration 1 uM, replicate 1
# [6] = 24 h, 1 µM, compound concentration 1 uM, replicate 2
# [7] = 24 h, 10 µM, compound concentration 10 uM, replicate 1
# [8] = 24 h, 10 µM, compound concentration 10 uM, replicate 2
# [9] = 48 h, 1 µM, compound concentration 1 uM, replicate 1
# [10] = 48 h, 1 µM, compound concentration 1 uM, replicate 2
# [11] = 48 h, 10 µM, compound concentration 10 uM, replicate 1
# [12] = 48 h, 10 µM, compound concentration 10 uM, replicate 2
smiles,measurement,setting,value
C=C1/C(=C\C=C2/CCC[C@]3(C)[C@@H]([C@H](C)/C=C/[C@H](C)C(C)C)CC[C@@H]23)C[C@@H](O)C[C@@H]1O [DOXERCALCIFEROL],Population Apoptotic (%),[1],38%
same,Population Fragmented Nuclei (%),[1],9%
same,Population Healthy Nuclei (%),[1],82%
same,Population Hoechst High Intensity Objects (%),[1],6%
same,Population Membrane Permeable-Phenotype (%),[1],5%
same,Population Mitochondria Different-Phenotype (%),[1],11%
same,Population Mitotic Cells (%),[1],61%
same,Population Normal (%),[1],93%
same,Population Pyknosed Nuclei (%),[1],8%
same,Population Tubulin-Different-Phenotype (%),[1],17%
same,Total Cell Count,[1],2
same,Population Apoptotic (%),[2],40%
same,Population Fragmented Nuclei (%),[2],1%
same,Population Healthy Nuclei (%),[2],90%
same,Population Hoechst High Intensity Objects (%),[2],1%
same,Population Mitochondria Different-Phenotype (%),[2],14%
same,Population Mitotic Cells (%),[2],60%
same,Population Normal (%),[2],98%
same,Population Tubulin-Different-Phenotype (%),[2],9%
same,Total Cell Count,[2],111
same,Population Apoptotic (%),[3],36%
same,Population Fragmented Nuclei (%),[3],20%
same,Population Healthy Nuclei (%),[3],60%
same,Population Hoechst High Intensity Objects (%),[3],9%
same,Population Membrane Permeable-Phenotype (%),[3],8%
same,Population Mitochondria Different-Phenotype (%),[3],17%
same,Population Mitotic Cells (%),[3],63%
same,Population Normal (%),[3],90%
same,Population Pyknosed Nuclei (%),[3],19%
same,Population Tubulin-Different-Phenotype (%),[3],8%
same,Total Cell Count,[3],160
same,Population Apoptotic (%),[4],0%
same,Population Fragmented Nuclei (%),[4],27%
same,Population Healthy Nuclei (%),[4],67%
same,Population Hoechst High Intensity Objects (%),[4],6%
same,Population Membrane Permeable-Phenotype (%),[4],2%
same,Population Mitochondria Different-Phenotype (%),[4],21%
same,Population Mitotic Cells (%),[4],100%
same,Population Normal (%),[4],93%
same,Population Pyknosed Nuclei (%),[4],5%
same,Population Tubulin-Different-Phenotype (%),[4],13%
same,Total Cell Count,[4],61
same,Population Apoptotic (%),[5],7%
same,Population Fragmented Nuclei (%),[5],8%
same,Population Healthy Nuclei (%),[5],84%
same,Population Hoechst High Intensity Objects (%),[5],2%
same,Population Membrane Permeable-Phenotype (%),[5],3%
same,Population Mitochondria Different-Phenotype (%),[5],8%
same,Population Mitotic Cells (%),[5],92%
same,Population Normal (%),[5],97%
same,Population Pyknosed Nuclei (%),[5],6%
same,Population Tubulin-Different-Phenotype (%),[5],9%
same,Total Cell Count,[5],1
same,Population Apoptotic (%),[6],42%
same,Population Fragmented Nuclei (%),[6],5%
same,Population Healthy Nuclei (%),[6],86%
same,Population Hoechst High Intensity Objects (%),[6],4%
same,Population Membrane Permeable-Phenotype (%),[6],4%
same,Population Mitochondria Different-Phenotype (%),[6],7%
same,Population Mitotic Cells (%),[6],57%
same,Population Normal (%),[6],95%
same,Population Pyknosed Nuclei (%),[6],8%
same,Population Tubulin-Different-Phenotype (%),[6],14%
same,Total Cell Count,[6],157
same,Population Apoptotic (%),[7],56%
same,Population Fragmented Nuclei (%),[7],43%
same,Population Healthy Nuclei (%),[7],18%
same,Population Hoechst High Intensity Objects (%),[7],23%
same,Population Membrane Permeable-Phenotype (%),[7],11%
same,Population Mitochondria Different-Phenotype (%),[7],26%
same,Population Mitotic Cells (%),[7],43%
same,Population Normal (%),[7],76%
same,Population Pyknosed Nuclei (%),[7],37%
same,Population Tubulin-Different-Phenotype (%),[7],7%
same,Total Cell Count,[7],197
same,Population Apoptotic (%),[8],33%
same,Population Fragmented Nuclei (%),[8],25%
same,Population Healthy Nuclei (%),[8],70%
same,Population Hoechst High Intensity Objects (%),[8],3%
same,Population Membrane Permeable-Phenotype (%),[8],1%
same,Population Mitochondria Different-Phenotype (%),[8],16%
same,Population Mitotic Cells (%),[8],66%
same,Population Normal (%),[8],96%
same,Population Pyknosed Nuclei (%),[8],4%
same,Population Tubulin-Different-Phenotype (%),[8],13%
same,Total Cell Count,[8],83
same,Population Apoptotic (%),[9],21%
same,Population Fragmented Nuclei (%),[9],4%
same,Population Healthy Nuclei (%),[9],89%
same,Population Hoechst High Intensity Objects (%),[9],2%
same,Population Membrane Permeable-Phenotype (%),[9],2%
same,Population Mitochondria Different-Phenotype (%),[9],13%
same,Population Mitotic Cells (%),[9],78%
same,Population Normal (%),[9],97%
same,Population Pyknosed Nuclei (%),[9],6%
same,Population Tubulin-Different-Phenotype (%),[9],10%
same,Total Cell Count,[9],5
same,Population Apoptotic (%),[10],42%
same,Population Healthy Nuclei (%),[10],90%
same,Population Hoechst High Intensity Objects (%),[10],1%
same,Population Membrane Permeable-Phenotype (%),[10],0%
same,Population Mitotic Cells (%),[10],57%
same,Population Normal (%),[10],98%
same,Population Pyknosed Nuclei (%),[10],5%
same,Population Tubulin-Different-Phenotype (%),[10],11%
same,Total Cell Count,[10],235
same,Population Apoptotic (%),[11],47%
same,Population Fragmented Nuclei (%),[11],53%
same,Population Healthy Nuclei (%),[11],16%
same,Population Hoechst High Intensity Objects (%),[11],18%
same,Population Membrane Permeable-Phenotype (%),[11],25%
same,Population Mitochondria Different-Phenotype (%),[11],29%
same,Population Mitotic Cells (%),[11],52%
same,Population Normal (%),[11],81%
same,Population Pyknosed Nuclei (%),[11],30%
same,Population Tubulin-Different-Phenotype (%),[11],25%
same,Total Cell Count,[11],316
same,Population Apoptotic (%),[12],22%
same,Population Fragmented Nuclei (%),[12],12%
same,Population Healthy Nuclei (%),[12],79%
same,Population Hoechst High Intensity Objects (%),[12],3%
same,Population Membrane Permeable-Phenotype (%),[12],2%
same,Population Mitochondria Different-Phenotype (%),[12],22%
same,Population Mitotic Cells (%),[12],77%
same,Population Normal (%),[12],96%
same,Population Pyknosed Nuclei (%),[12],8%
same,Population Tubulin-Different-Phenotype (%),[12],28%
same,Total Cell Count,[12],127
